Published values collected from several papers.
Lines come from different studies, so protocols differ.
Target: Serine/threonine-protein kinase tousled-like 2 (TLK2, Homo sapiens, UniProt Q86UE8)

| Compound | test | conditions | remaining binding |
| --- | --- | --- | --- |
| Nc1ncc2c(n1)-c1c([nH]c3ccc(C#CC4CC4)cc13)CCCC2 | binding, competition with immobilised ligand | 1 µM | 100% |
| C=CC(=O)N1CCC(C(=O)NCC(=O)N2CCN(c3nc(-c4cnc(N)nc4C(F)F)nc(N4CCOCC4)n3)CC2)CC1 | binding, competition with immobilised ligand | 1 µM | 100% |
| C[C@@H]1CCN(c2nccc(-c3cnn4ncccc34)n2)C1 | binding | 1 µM | 100% |
| CCS(=O)(=O)c1cc2cc(C[C@](O)(CC(C)(C)c3ccc(F)cc3C(N)=O)C(F)(F)F)[nH]c2cn1 | cell-free assay, competition with immobilised ligand | 1 µM | 100% |
| Cc1cnc(Nc2ccc(C(=O)N3CCC(N4CCCC4)CC3)cc2)nc1-c1cc2ccccc2s1 | binding, competition with immobilised ligand | 1 µM | 15% |
| CN(C)c1nccc(-c2cnn3ncccc23)n1 | binding | 1 µM | 100% |
| O=C(NCCCN1CCOCC1)c1ccc(Nc2ncc(Cl)c(-c3ccc(Cl)s3)n2)cc1 | binding, competition with immobilised ligand | 1 µM | 77% |
| c1cncc(-c2cccc(Nc3nccc(NC4CCCCC4)n3)c2)c1 | binding, competition with immobilised ligand | 10 µM | 100% |
| N[C@H]1CCN(c2nccc(-c3cnn4ncccc34)n2)C1 | binding | 1 µM | 100% |
| CO[C@@H](C)c1c(Nc2ccc([C@H](N(C)C(=O)C3CCS(=O)(=O)CC3)C(F)(F)F)cc2)cnc2cc(Cl)nn12 | cell-free assay, competition with immobilised ligand | 1 µM | 92% |
| CCN1CCN(Cc2ccc(C(=O)Nc3ccc(C)c(Oc4ccc5c(c4)CC(=O)N5)c3)cc2C(F)(F)F)CC1 | binding, competition with immobilised ligand | 1 µM | 94% |
| O=C(c1ccc(Nc2ncc(Cl)c(-c3cc4ccccc4s3)n2)cc1)N1CCC(N2CCCC2)CC1 | binding, competition with immobilised ligand | 1 µM | 26% |
| CNC(=O)[C@@H]1CC[C@@H](n2c(-c3ccc4cnccc4c3)nc3ccc(C(=O)NCc4cccc(C(N)=O)c4)cc32)C1 | binding, competition with immobilised ligand | 1 µM | 100% |
| NS(=O)(=O)c1cc(NC(=O)C2(c3ccccc3Cl)CC2)ccc1Oc1cccc(Cl)c1 | cell-free assay, competition with immobilised ligand | 1 µM | 100% |
| COc1ccnn2ncc(-c3ccnc(N(C)C)n3)c12 | binding | 1 µM | 100% |
| N#CC1(c2ccccn2)CCN(Cc2cc(C(=O)N3CCCC3)c(=O)n3ccccc23)CC1 | cell-free assay, competition with immobilised ligand | 1 µM | 100% |
| CN(C)c1ncc(F)c(-c2cnn3ncccc23)n1 | binding | 1 µM | 100% |
| Cc1nc(C2CCN(C(=O)c3ccc(OC(F)(F)F)cc3N)CC2)c2ncc(N3CCN(C)CC3)cc2n1 | cell-free assay, competition with immobilised ligand | 1 µM | 100% |
| F[C@@H]1CCN(c2nccc(-c3cnn4ncccc34)n2)C1 | binding | 1 µM | 100% |
| O=C(NCC1CCOCC1)c1n[nH]cc1NC(=O)c1c(F)cccc1F | binding, competition with immobilised ligand | 1 µM | 100% |
| CNC(=O)Nc1ccc2c(c1)[C@@]1(CC2)OC(=O)N(CC(=O)N(Cc2ccc(F)cc2)[C@@H](C)C(F)(F)F)C1=O | cell-free assay, competition with immobilised ligand | 1 µM | 100% |
